Results published in ChEMBL document CHEMBL5096187, “Efficient Synthesis and Bioevaluation of Novel Dual Tubulin/Histone Deacetylase 3 Inhibitors as Potential Anticancer Agents” (J Med Chem, 2021).

Legend:
[1] = target: Tubulin (Sus scrofa) (UniProt P02554+P02550); test: Inhibition of pig brain tubulin polymerization at 10 uM measured after 20 mins by spectrometric method relative to control
How it was run: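 Pig brain tubulin was purified by three assembly/disassembly cycles and then phosphocellulose chromatography. Compound at 10 μM in PEM buffer with 1 mM GTP and 5% glycerol at 37 °C. Polymerization followed at 340 nm; inhibition taken at 20 min versus vehicle control.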

[2] = Hepatotoxicity in C57BL/6 mouse assessed as effect on AST level in serum; format: toxicity
[3] = Hepatotoxicity in C57BL/6 mouse assessed as effect on ALB level in serum; format: toxicity
[4] = tested on: B16-F10; test: Induction of apoptosis in mouse B16-F10 cells assessed as viable cells at 100 nM incubated for 48 hrs by Annexin V-FITC/PI analysis (reference value: 98.3 %); format: functional; conditions: read-out: Activity
[5] = Cardiotoxicity in C57BL/6 mouse ssessed as effect on heart rate by ECG analysis; format: toxicity
How it was run: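 Mice aged 6–8 weeks dosed by intragastric gavage once daily for 14 days; ECG and heart rate recorded on a PowerLab system.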

[6] = Nephrotoxicity in C57BL/6 mouse assessed as effect on creatinine level in serum; format: toxicity; conditions: in vivo
[7] = tested on: B16-F10; test: Induction of apoptosis in mouse B16-F10 cells assessed as early apoptotic cells at 100 nM incubated for 48 hrs by Annexin V-FITC/PI analysis (reference value: 1.68 %); format: functional
[8] = tested on: B16-F10; test: Induction of apoptosis in mouse B16-F10 cells assessed as necrotic cells at 25 nM incubated for 48 hrs by Annexin V-FITC/PI analysis (reference value: 0.012 %); format: functional
[9] = target: T1, Protein deacetylase HDAC6 (Homo sapiens, UniProt Q9UBN7); test: Inhibition of full length N-terminal GST-tagged human recombinant HDAC6 (1 to 1215 residues) expressed in Baculovirus infected Sf9 cells using Ac-Leu-Gly-Lys (Ac)-AMC as substrate pretreated for 5 mins followed by substrate addition and measured after 30 mins
T1 sequence (Q9UBN7 whole entry): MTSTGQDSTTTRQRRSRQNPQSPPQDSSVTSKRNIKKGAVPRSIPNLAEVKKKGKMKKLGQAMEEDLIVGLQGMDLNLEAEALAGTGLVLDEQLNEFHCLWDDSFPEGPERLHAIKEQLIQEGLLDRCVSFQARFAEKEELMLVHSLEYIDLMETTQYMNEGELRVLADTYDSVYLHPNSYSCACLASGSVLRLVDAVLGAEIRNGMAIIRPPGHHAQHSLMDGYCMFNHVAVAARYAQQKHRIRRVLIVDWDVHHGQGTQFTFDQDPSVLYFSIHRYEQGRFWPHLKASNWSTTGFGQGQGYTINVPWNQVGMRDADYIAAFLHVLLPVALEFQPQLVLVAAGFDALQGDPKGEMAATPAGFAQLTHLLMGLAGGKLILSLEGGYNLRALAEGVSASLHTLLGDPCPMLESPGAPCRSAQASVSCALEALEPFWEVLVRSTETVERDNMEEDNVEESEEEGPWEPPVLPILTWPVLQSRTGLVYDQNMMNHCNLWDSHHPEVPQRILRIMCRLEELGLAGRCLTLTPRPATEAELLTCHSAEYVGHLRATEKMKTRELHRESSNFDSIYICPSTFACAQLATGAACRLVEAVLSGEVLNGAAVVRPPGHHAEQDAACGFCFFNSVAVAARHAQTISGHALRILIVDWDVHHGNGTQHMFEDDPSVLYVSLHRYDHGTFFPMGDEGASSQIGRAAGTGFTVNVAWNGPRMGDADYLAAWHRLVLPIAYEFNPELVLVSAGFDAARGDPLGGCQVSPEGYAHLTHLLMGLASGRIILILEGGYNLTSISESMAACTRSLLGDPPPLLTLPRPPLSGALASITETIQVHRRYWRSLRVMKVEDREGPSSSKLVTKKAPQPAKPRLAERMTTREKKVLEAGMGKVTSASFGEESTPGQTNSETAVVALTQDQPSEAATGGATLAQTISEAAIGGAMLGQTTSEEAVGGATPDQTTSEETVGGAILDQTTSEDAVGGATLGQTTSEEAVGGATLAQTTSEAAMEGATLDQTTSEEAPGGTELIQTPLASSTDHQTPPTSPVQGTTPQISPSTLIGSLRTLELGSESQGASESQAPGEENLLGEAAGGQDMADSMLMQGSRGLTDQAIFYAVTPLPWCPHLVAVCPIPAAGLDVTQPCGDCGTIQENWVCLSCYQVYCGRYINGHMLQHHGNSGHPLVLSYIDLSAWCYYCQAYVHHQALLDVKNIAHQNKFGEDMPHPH
How it was run: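 HDAC6 at 15 ng/well in Tris buffer pH 8.0 with MgCl2, BSA, NaCl and KCl. Ten 3-fold dilutions preincubated 5 min at room temperature, then 10 μM Ac-Leu-Gly-Lys(Ac)-AMC for 30 min at 37 °C. IC50 by normalized dose–response nonlinear fit; performed at least three times.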

[10] = tested on: B16-F10; test: Induction of apoptosis in mouse B16-F10 cells assessed as viable cells at 25 nM incubated for 48 hrs by Annexin V-FITC/PI analysis (reference value: 98.3 %); format: functional; conditions: read-out: Activity
[11] = Antiproliferative activity against human YCC3/7 cells assessed as inhibition of cell viability; format: functional, cell-based
[12] = tested on: B16-F10; test: Inhibition of colony formation in mouse B16-F10 cells assessed as reduction in number of colonies incubated for 24 hrs; format: functional, cell-based; conditions: dose 25-100 nM, DDE = dose-dependent effect
How it was run: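 1000 B16-F10 cells seeded and cultured 24 h at 37 °C, then exposed to compound for 24 h. Medium was then replaced and cells grown 10–14 days. Colonies fixed with 4% paraformaldehyde for 30 min, stained with 0.1% crystal violet for 15 min, and counted; n = 3 versus DMSO.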

[13] = Toxicity in C57BL/6 mouse allografted with mouse B16-F10 cells assessed as morphological abnormalities in kidney at 10 mg/kg, ip administered for 14 days by H and E staining based analysis; format: organism-based; conditions: in vivo, 336 h, time 14 day
How it was run: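 C57BL/6 mice with subcutaneous B16-F10 allografts, n = 8 per group, given i.p. injections once daily for 14 days. Single agents at 10 mg/kg; combination at 5 + 5 mg/kg. Vehicle: ethanol/polyoxyethylene castor oil/saline 1.25:1.25:7.5. Liver and kidney fixed in 4% paraformaldehyde, paraffin-embedded, H&E stained and examined by microscopy.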

[14] = tested on: B16-F10; test: Induction of apoptosis in mouse B16-F10 cells assessed as late apoptotic cells at 50 nM incubated for 48 hrs by Annexin V-FITC/PI analysis (reference value: 1.68 %); format: functional
[15] = tested on: B16-F10; test: Antimigratory activity against mouse […] cells assessed as reduction in wound closure measured up to 24 hrs by scratch wound healing assay; format: functional, cell-based; conditions: dose 25-100 nM, DDE = dose-dependent effect
How it was run: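 B16-F10 cells seeded overnight; confluent monolayers scratched with a pipette tip and rinsed twice with medium to clear debris. Cells treated with compound for 24 h against a DMSO control. Phase-contrast images taken at 0 and 24 h. Migration distance into the wound, or scratch length, measured by hand. n = 3.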

Tubulin (Sus scrofa), sequence (P02550 whole entry, looked up): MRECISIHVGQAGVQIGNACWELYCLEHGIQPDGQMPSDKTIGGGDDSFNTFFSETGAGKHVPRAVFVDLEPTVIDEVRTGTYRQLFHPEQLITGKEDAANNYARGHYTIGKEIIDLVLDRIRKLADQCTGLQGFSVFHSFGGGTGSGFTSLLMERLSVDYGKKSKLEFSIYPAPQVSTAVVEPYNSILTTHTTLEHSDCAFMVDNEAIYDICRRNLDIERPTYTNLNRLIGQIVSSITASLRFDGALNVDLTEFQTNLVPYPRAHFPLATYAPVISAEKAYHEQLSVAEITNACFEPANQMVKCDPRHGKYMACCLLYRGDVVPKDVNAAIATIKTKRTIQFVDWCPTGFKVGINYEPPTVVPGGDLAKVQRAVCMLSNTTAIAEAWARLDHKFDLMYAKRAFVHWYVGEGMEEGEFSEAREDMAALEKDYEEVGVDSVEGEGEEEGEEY
Tubulin (Sus scrofa), sequence (P02554 whole entry, looked up): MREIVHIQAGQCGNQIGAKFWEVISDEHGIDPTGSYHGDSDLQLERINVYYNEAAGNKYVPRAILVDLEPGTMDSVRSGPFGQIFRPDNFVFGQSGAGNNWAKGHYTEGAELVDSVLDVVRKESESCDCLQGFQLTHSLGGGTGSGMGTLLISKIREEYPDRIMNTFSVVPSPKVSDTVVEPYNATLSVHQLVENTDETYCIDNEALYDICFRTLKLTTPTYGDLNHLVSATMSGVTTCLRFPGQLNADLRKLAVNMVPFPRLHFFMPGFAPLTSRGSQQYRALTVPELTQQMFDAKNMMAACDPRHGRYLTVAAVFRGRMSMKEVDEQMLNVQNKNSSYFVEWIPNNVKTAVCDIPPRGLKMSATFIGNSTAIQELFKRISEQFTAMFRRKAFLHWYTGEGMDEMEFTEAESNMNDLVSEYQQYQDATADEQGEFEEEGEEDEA

COc1cc(C(=O)c2csc(-c3ccc(NC(=O)CCCC(=O)Nc4ccccc4N)cc3)n2)cc(OC)c1OC
inhibition [1]: 70%
Activity [2]: Non-Toxic
Activity [3]: Non-Toxic
viability at 0.1 µM [4]: 31.6%
Activity [5]: Non-Toxic
Activity [6]: Non-Toxic
Activity [7]: 5.83%
Activity [8]: 0%
IC50 [9]: 31 µM
viability at 0.025 µM [10]: 89.1%
IC50 [11]: 0.56 µM
Activity [12]: Dde
Activity [13]: Non-Toxic
Activity [14]: 32.3%
Activity [15]: Dde
